Reference: article PMC3603146 (Nature structural & molecular biology, 2012)
Numbering of substitutions follows the chain as printed. In names and notes the source's numbering stands. One block for each molecule: values may come before it. Square brackets hold non-standard residues; d marks the D form. Peptide text beside a SMILES is read from it. Lys(Me3) = C[N+](C)(C)CCCC[C@H](N)C(=O)O

Assays:
XRCC1 = XRCC1 accumulation at single stranded breaks upon PARP1 inhibitor treatment; type: cell-based; conditions: low doses of radiation
[1] = tested on: poly (ADP-ribose) PAR polymer; assay: Poly; type: cell-based; conditions: Western analysis
PHF1 Tudor (WT) = PHF1 Tudor (WT) (Homo sapiens, UniProt O43189); assay: NMR 1H,15N HSQC titration of wild type PHF1 Tudor with histone peptides; type: binding; conditions: for NMR chemical shift / resonance perturbations in PHF1 Tudor: titration of unlabeled peptide into 15N-labeled wild type Tudor
PHF1 Tudor W41A = PHF1 Tudor W41A (Homo sapiens, UniProt O43189, W41A); assay: NMR 1H,15N HSQC titration of PHF1 Tudor W41A mutant; type: binding; conditions: structure of the protein remained intact
Method in brief: (§1)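 Uniformly 15N-labeled mutant PHF1 Tudor (residues 14–87) was GST-purified from E. coli BL21(DE3) pLysS grown in 15NH4Cl M9 (0.5 mM IPTG), tag-cleaved and size-exclusion purified. 1H,15N HSQC spectra were recorded at 600 MHz (cryoprobe) with increasing concentrations of 12-mer histone tail peptides. Kd came from nonlinear least-squares fitting of normalized chemical shift changes versus peptide and protein concentration.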

PHF1 Tudor Y47A = PHF1 Tudor Y47A (Homo sapiens, UniProt O43189, Y47A); assay: NMR 1H,15N HSQC titration of PHF1 Tudor Y47A mutant; type: binding; conditions: structure of the protein remained intact
Method in brief: as §1

GST-fusion PHF1 Tudor = assay: Pull-down of GST-fusion PHF1 Tudor with biotinylated histone peptides; type: binding, human; conditions: biotinylated peptides (H3K4, H3K9, unmodified H3: residues 1–21; H3K27, H3K36: residues 21–44), 50 mM Tris pH 7.5, 150 mM NaCl, 0.05% Nonidet P-40; anti-GST western
Method in brief: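 GST-tagged human PHF1 Tudor (residues 14–87) expressed in E. coli BL21(DE3) pLysS with 0.5 mM IPTG induction, purified on glutathione beads, eluted with 0.05 M reduced glutathione, then size exclusion. The protein was incubated with C-terminally biotinylated peptides (me1/me2/me3 forms) plus streptavidin beads. Beads were washed five times in binding buffer, and bound protein was detected with HRP-conjugated anti-GST monoclonal.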

[2] = tested on: Oct4, Nanog, HoxA4 and HoxA11 promoters, mouse ES cells; assay: ChIP of H3K27me3 in mouse ES cells expressing Flag-PHF1; type: cell-based; conditions: stably expressing Flag-PHF1 vs empty vector; H3K27me3 to total H3; two experiments
Method in brief: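 Mouse ES cells (ww6), grown on fibroblasts or with recombinant LIF, transduced with virus carrying pRTF vector (empty or Flag-PHF1); Flag-PHF1 clones selected. ChIP on 500 μg cross-linked chromatin with anti-H3 or anti-H3K27me3; qPCR with primers near the transcription start site. H3K27me3 expressed as ratio to total H3 to correct for nucleosome density; two separate ChIP experiments.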

HEK293T cells = type: cell-based; conditions: HA-tagged PHF1, 48 hours after transfection, compared with empty vector
Method in brief: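 HEK293T cells were grown in DMEM with 10% FBS and penicillin/streptomycin. They were transiently transfected using polyethylenimine with full-length human PHF1 (C-terminal HA tag, pIRES2-EGFP; wild type, W41A or Y47A) or empty plasmid as negative control. Whole-cell lysates were collected 48 h post-transfection for Western blot with rabbit antibodies to HA, histone H3, H3K27me3 and H3K36me3.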

[3] = tested on: MYT1 promoter, HEK293T cells; assay: ChIP at the MYT1 promoter in HEK293T cells; type: cell-based; conditions: upon overexpression of PHF1; normalized to H3
Method in brief: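 HEK293T cells were transiently transfected with empty vector, wild-type HA-PHF1 or W41A/Y47A mutants, then fixed 48 h later (1×10^7 cells, 1% formaldehyde, 14 min, room temperature). Chromatin was sonicated to ~500 bp and immunoprecipitated with 4 μg antibody and Protein A magnetic beads. qPCR was run in triplicate with 7 MYT1 primer sets (−1680 to 866 around TSS). Fold-enrichment = IgG-subtracted %Input ÷ that of reference gene PCLB4. Data are mean ± SD of three biological replicates.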

Sequence of PHF1 Tudor Y47A (O43189 14-87 Y47A): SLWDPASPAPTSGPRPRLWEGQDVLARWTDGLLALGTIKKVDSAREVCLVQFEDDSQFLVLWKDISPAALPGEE
Sequence of PHF1 Tudor W41A (O43189 14-87 W41A): as the sequence (O43189 14-87 Y47A) above, with W28A, A34Y counted along it

Molecule: O=C(c1cc(Cc2n[nH]c(=O)c3ccccc23)ccc1F)N1CCN(C(=O)C2CC2)CC1 [AZD2281]
accumulation of XRCC1 at single stranded breaks (XRCC1): loss of accumulation | poly (ADP-ribose) PAR polymer [1]: decrease in poly (ADP-ribose) PAR polymer

times weaker binding than H3K36me3 (trimethylated at other lysine residues) (PHF1 Tudor (WT); relative to H3K36me3, ITC or NMR (Fig. 3a)): ~8 times
Molecule: C[C@H](N)C(=O)N[C@@H](CCCNC(=N)N)C(=O)N[C@H](C(=O)N[C@@H](CCCC[N+](C)(C)C)C(=O)N[C@@H](CCC(N)=O)C(=O)N[C@H](C(=O)N[C@@H](C)C(=O)N[C@@H](CCCNC(=N)N)C(=O)N[C@@H](CCCCN)C(=O)N[C@@H](CO)C(=O)N[C@H](C(=O)NCC(=O)O)[C@@H](C)O)[C@@H](C)O)[C@@H](C)O [H3K4me3]
NMR chemical shift / resonance perturbations in PHF1 Tudor (PHF1 Tudor (WT)): slightly different patterns of chemical shift changes

NMR chemical shift / resonance perturbations in PHF1 Tudor (PHF1 Tudor (WT)): large chemical shift perturbations | effect of W41A substitution on binding to H3K36me3 (PHF1 Tudor W41A): disrupted binding | effect of Y47A substitution on binding to H3K36me3 (PHF1 Tudor Y47A): disrupted binding
Molecule: CC(C)[C@H](NC(=O)CNC(=O)CNC(=O)[C@@H](NC(=O)[C@H](C)N)[C@@H](C)O)C(=O)N[C@@H](CCCC[N+](C)(C)C)C(=O)N[C@@H](CCCCN)C(=O)N1CCC[C@H]1C(=O)N[C@@H](Cc1c[nH]cn1)C(=O)N[C@@H](CCCNC(=N)N)C(=O)O [H3K36me3] (H-ATGGV[Lys(Me3)]KPHR-OH; N-terminus and C-terminus assumed)
association of PHF1 Tudor in pull-down (GST-fusion PHF1 Tudor): associated most strongly

B1: Flag-PHF1: Flag-tagged PHF1 stably expressed in mouse ES cells (protein, UniProt Q9Z1B8 1-559, looked up)
PHD finger protein 1: MAQLPRLSRLGAPSLWDPASPAPTSGPRPRLWEGQDVLARWTDGLLYLGTIKKVDSAREVCLVQFEDDSQFLVLWKDISPAALPGEELLCCVCRSETVVPGNRLVSCEKCRHAYHQDCHVPRAPAPGEGEGASWVCRQCVFAIATKRGGALKKGPYARAMLGMKLSLPYGLKGLDWDAGHLSNRQQSYCYCGGPGEWNLKMLQCRSCLQWFHEACTQCLSKPLLYGDRFYEFECCVCRGGPEKVRRLQLRWVDVAHLVLYHLSVCCKKKYFDFDREILPFTSENWDSLLLGELSDTPKGERSSQLLSALNSHKDRFISGREIKKRKCLFGLHARTPPPVELLTGDGAPTSFPSGQGPGGGVSRPLGKRWRSEPEPLRRRQKGKVEELGPPTAAHSRHGSREQRALQASVSPPPPSPNQSYEGSSGYNFRPTDARCLPSSPIRMFASFHPSASTAGTSGDSEPPDRSPLGLHIGFPTDTPKSSPHSVTASSSSVPALTPGFSRHSPPSPLCRSLSPGTGGGVRGGVSYLSRGDPVRVLARRVRPDGSVQYLVEWGGGGIF
modifications: Flag tag
H3K27me3 level at HoxA4 and HoxA11 [2]: comparable H3K27me3 level | H3K27me3 signal at Oct4 and Nanog [2]: reproducible decrease of the H3K27me3 signal

B2: wild type PHF1: full length hPHF1 expressed in HEK293T (HA-tag) or K562 cells (Flag) (protein, UniProt O43189 1-567, looked up)
chain: MAQPPRLSRSGASSLWDPASPAPTSGPRPRLWEGQDVLARWTDGLLYLGTIKKVDSAREVCLVQFEDDSQFLVLWKDISPAALPGEELLCCVCRSETVVPGNRLVSCEKCRHAYHQDCHVPRAPAPGEGEGTSWVCRQCVFAIATKRGGALKKGPYARAMLGMKLSLPYGLKGLDWDAGHLSNRQQSYCYCGGPGEWNLKMLQCRSCLQWFHEACTQCLSKPLLYGDRFYEFECCVCRGGPEKVRRLQLRWVDVAHLVLYHLSVCCKKKYFDFDREILPFTSENWDSLLLGELSDTPKGERSSRLLSALNSHKDRFISGREIKKRKCLFGLHARMPPPVEPPTGDGALTSFPSGQGPGGGVSRPLGKRRRPEPEPLRRRQKGKVEELGPPSAVRNQPEPQEQRERAHLQRALQASVSPPSPSPNQSYQGSSGYNFRPTDARCLPSSPIRMFASFHPSASTAGTSGDSGPPDRSPLELHIGFPTDIPKSAPHSMTASSSSVSSPSPGLPRRSAPPSPLCRSLSPGTGGGVRGGVGYLSRGDPVRVLARRVRPDGSVQYLVEWGGGGIF
modifications: full-length HA or Flag tag
global level of H3K27me3 (HEK293T cells): decrease in the global level of H3K27me3 | H3K27me3 levels at MYT1 [3]: substantially reduced

B3: Y47A: PHF1 mutant impaired in H3K36me3 binding; HA-tagged, GFP-fusion or in Flag-PHF1-PRC2 complex according to the test (protein, UniProt O43189 1-567, looked up, variant Y47A)
PHD finger protein 1: B2 chain with Y47A
modifications: HA, GFP or Flag tag
global level of H3K27me3 (HEK293T cells): no effect on the H3K27me3 level

B4: W41A: PHF1 mutant impaired in H3K36me3 binding; HA-tagged, GFP-fusion or in Flag-PHF1-PRC2 complex according to the test (protein, UniProt O43189 1-567, looked up, variant W41A)
PHD finger protein 1: B2 chain with W41A
modifications: HA, GFP or Flag tag
global level of H3K27me3 (HEK293T cells): no effect on the H3K27me3 level
